Here are results for 14 compounds from ChEMBL document CHEMBL1125418, “Antimycobacterial activity of a series of pyrazinoic acid esters” (1992).

Assay type in all cases: functional
For assay [1], the system named is Mycobacterium tuberculosis variant bovis. Description: In vitro activity against Mycobacterium. tuberculosis (strain type-ATCC 27289).at pH 5.8. Summed up:
(§1)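 Middlebrook 7H10 agar plus 10% OADC at pH 5.8 in compartmented plates, with serial twofold dilutions from 200 to 3.12 µg/mL. Plates were prepared 24–48 h before use and stored at 4 °C. A drug-free compartment was included per isolate. Incubation was 37 °C for 4 weeks. MIC was the lowest level producing 99% (2 log) inhibition of growth.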

For assay [2] the test system is unchanged. Description: In vitro activity against Mycobacterium. tuberculosis (strain type-ATCC 27289).at pH 6.6. Summed up: (§2)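 Twofold serial dilutions (200–3.12 µg/mL) in 7H10 agar with 10% OADC enrichment at pH 6.6, in compartmented plates. Plates were stored at 4 °C and used within 24–48 h. A no-drug compartment served as control for each isolate. Plates were incubated for 4 weeks at 37 °C. MIC was the lowest concentration giving 99% (2 log) growth inhibition.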

Assay [3] has the same test system. Description: In vitro activity against Mycobacterium. tuberculosis (strain type-ATCC 27289)at pH 5.8. In a few lines:
as §1

Assay [4] shares this test system. In words: In vitro inhibitory activity against Mycobacterium tuberculosis (strain type-ATCC 27289). at pH 5.8. Summed up:
as §1

The test system is the same in assay [5]. Description: In vitro inhibitory activity against Mycobacterium tuberculosis (strain type-ATCC 27289). at pH 6.6. Summed up:
as §2

The test system is the same in assay [6]. In words: In vitro activity against Mycobacterium. tuberculosis (strain type-ATCC 27289). at pH 6.6. Summed up:
as §2

The test system is the same in assay [7]. In words: In vitro activity against Mycobacterium. tuberculosis (strain type-ATCC 27289)at pH 6.6. Summed up:
as §2

Assay [8] shares this test system. Description: In vitro inhibitory activity against Mycobacterium. tuberculosis (strain type-ATCC 27289).at pH 5.8. Summed up:
as §1

Assay [9] has the same test system. In words: In vitro inhibitory activity against Mycobacterium. tuberculosis (strain type-ATCC 27289).at pH 6.6. Summed up:
as §2

For assay [10] the test system is unchanged. In words: In vitro inhibitory activity against Mycobacterium tuberculosis (strain type-ATCC 27289) at pH 5.8. Summed up:
as §1

Values after ≈ are worked out from the molar mass of the structure shown.

One may read the MIC as the lowest concentration found to suppress growth. As to `CC(C)(C)c1ccc(OC(=O)c2cnccn2)cc1`, the MIC worked out at 25 µg/mL (≈ 97.5 µM) in [1] and 200 µg/mL (≈ 780 µM) in assay [2].

Regarding `O=C(OCCCl)c1cnccn1`, the MIC in assay [3] is 6.25 µg/mL (≈ 33.5 µM).

`CN(C)CCOC(=O)c1cnccn1`: the minimum inhibitory concentration (MIC) came to 12.5 µg/mL (≈ 64 µM) in [4] and 200 µg/mL (≈ 1020 µM) in assay [5].

For `O=C(OCC(F)(F)F)c1cnccn1`, the MIC in assay [6] is > 200 µg/mL; in assay [1], 25 µg/mL (≈ 121 µM).

As to `Cc1ccc(OC(=O)c2cnccn2)cc1`, the MIC turned out to be 6.25 µg/mL (≈ 29.2 µM) in [1] and 50 µg/mL (≈ 233 µM) in assay [2].

Take `O=C(Oc1ccc([N+](=O)[O-])cc1)c1cnccn1`: the MIC was determined as 3.12 µg/mL (≈ 12.7 µM) in assay [1] and 100 µg/mL (≈ 408 µM) in [2].

`CCCOC(=O)c1cnccn1`: the MIC in [1] was 6.25 µg/mL (≈ 37.6 µM); in assay [2], 25 µg/mL (≈ 150 µM).

For `O=C(Oc1c(F)c(F)c(F)c(F)c1F)c1cnccn1`, the MIC in assay [1] came to 12.5 µg/mL (≈ 43.1 µM); in [7] it was 100 µg/mL (≈ 345 µM).

Take `C=CCOC(=O)c1cnccn1`: the values for the MIC in [1] and in assay [2] were < 3.12 µg/mL and 200 µg/mL (≈ 1220 µM), respectively.

Take `O=C(Oc1ccc(-c2ccccc2)cc1)c1cnccn1`: the MIC in [1] turned out to be 25 µg/mL (≈ 90.5 µM); in assay [2] it was 100 µg/mL (≈ 362 µM).

Regarding `O=C(OCCBr)c1cnccn1`, the MIC in assay [2] was > 200 µg/mL.

Consider `O=C(OC(C(F)(F)F)C(F)(F)F)c1cnccn1`, for which the MIC in assay [1] was > 200 µg/mL.

Regarding `NC(=O)c1cnccn1` [PYRAZINAMIDE], the MIC in [8] and in assay [9] was > 200 µg/mL in each case.

Turning to `O=C(O)c1cnccn1` [PYRAZINOIC ACID], the minimal inhibitory concentration (MIC) in [10] was 100 µg/mL (≈ 806 µM); in [5] it was > 200 µg/mL.
